Laboratory results: PMC11384490 (Translational Lung Cancer Research, 2024)

Experiments:
[1] = NIRF imaging and biodistribution in NSCLC subcutaneous tumor mouse model; format: in vivo, BALB/c nude mice; settings: mouse, in vivo, iv, 10 nmol
Outline: (§1)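 A549 cells in 100 µL PBS were injected subcutaneously into the left armpit of isoflurane-anaesthetised BALB/c nude mice, and tumours were sized by caliper (V=a2bπ/2). At about 100 mm3, mice (n=3) got the test compound (10 nmol) by tail vein. IVIS imaging ran from 1 h to several days, and tumour-to-background ratio was calculated. At 96 h, organs were excised, imaged, and organ-to-muscle fluorescence ratios averaged over 3 mice.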

A549 subcutaneous tumors = experiment: as above; format: in vivo, BALB/c nude mice
Outline: as §1

[2] = tested on: orthotopic LLC pulmonary xenografts; experiment: Orthotopic pulmonary LLC tumor imaging and boundary analysis; format: in vivo, C57BL/6 mice
[3] = tested on: 4T1 lung metastatic nodules; experiment: Imaging of experimental lung metastasis model; format: in vivo, Balb/c mouse; settings: iRGD-ZW800 10 nmol, 4 h vs ICG 100 nmol, 24 h; result in words
Outline: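 Balb/c mice received 4T1 cells by tail vein and were observed weekly. After four weeks, the test compound (10 nmol) was given by tail vein. The chest was opened 4 h later and the lungs were imaged with an intraoperative NIRF imager. Control mice got ICG (100 nmol) and were imaged the same way after 24 h.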

Water solubility = format: physicochemical; settings: result in words

Compound: CC1(C)C(/C=C/C2=C(Oc3ccc(CCC(=O)N[C@H]4CSSC[C@@H](C(=O)O)NC(=O)[C@H](CC(=O)O)NC(=O)[C@@H]5CCCN5C(=O)CNC(=O)[C@H](CCCCN)NC(=O)[C@H](CC(=O)O)NC(=O)CNC(=O)[C@H](CCCNC(=N)N)NC4=O)cc3)C(=C/C=C3/N(CCC[N+](C)(C)C)c4ccc(S(=O)(=O)O)cc4C3(C)C)/CCC2)=[N+](CCC[N+](C)(C)C)c2ccc(S(=O)(=O)O)cc21 [iRGD-ZW800]
- tissue to tissue ratio at 96 h [1]: 16.6
- peak tumor-to-background ratio (TBRmax) (A549 subcutaneous tumors; 10 nmol per animal via tail vein, peak 96 h after injection, IVIS imaging, n=3): 4.3±1.04
- Fluorescence intensity ratio Sp/M (spleen/muscle) (A549 subcutaneous tumors; ex vivo organs, 96 h after 10 nmol i.v., AVG of 3 mice, SD 0.19): 0.85
- Fluorescence intensity ratio In/M (intestine/muscle) (A549 subcutaneous tumors; ex vivo organs, 96 h after 10 nmol i.v., AVG of 3 mice, SD 0.58): 1.43
- Fluorescence intensity ratio H/M (heart/muscle) (A549 subcutaneous tumors; ex vivo organs, 96 h after 10 nmol i.v., AVG of 3 mice, SD 0.60): 1.50
- Fluorescence intensity ratio Ki/M (kidney/muscle) (A549 subcutaneous tumors; ex vivo organs, 96 h after 10 nmol i.v., AVG of 3 mice, SD 1.64): 4.57
- Fluorescence intensity ratio St/M (stomach/muscle) (A549 subcutaneous tumors; ex vivo organs, 96 h after 10 nmol i.v., AVG of 3 mice, SD 1.85): 3.67
- Fluorescence intensity ratio Li/M (liver/muscle) (A549 subcutaneous tumors; ex vivo organs, 96 h after 10 nmol i.v., AVG of 3 mice, SD 2.55): 5.28
- Fluorescence intensity ratio L/M (lung/muscle) (A549 subcutaneous tumors; ex vivo organs, 96 h after 10 nmol i.v., AVG of 3 mice, SD 2.67): 5.01
- Fluorescence intensity ratio C/M (colon/muscle) (A549 subcutaneous tumors; ex vivo organs, 96 h after 10 nmol i.v., AVG of 3 mice, SD 3.74): 6.80
- imaging window (A549 subcutaneous tumors; in vivo, 10 nmol tail vein, imaged periodically over 6 days): ≥ 6 days
- ratio of tumor to lung fluorescence intensity ([2]; 10 nmol tail vein, 24 h, FLI-10B imaging, ImageJ, standard deviation 0.18): 2.2
- tumor background ratios ([2]; lung tumor imaging in C57BL/6J mice, all ratios): greater than 1.5
- detection of metastatic lung nodules compared with ICG [3]: superior ability to detect more nodules
- water solubility (Water solubility): good water solubility
- water solubility (Water solubility; listed as iRGD fluorescent tracer): highly soluble in water
